The nature of data set [1]: Growth inhibition of human HME50 cells at 100 nM. The class given is cell-based.
The nature of data set [2]: Growth inhibition of human HME50T cells at 100 nM. The data set is classed as functional.
In the next data set the test system is SK-HEP1. Briefly: Cytotoxicity against human SKHEP1 cells expressing vacuolar ATPase. The data set is classed as functional, cell-based. The method in brief:
(§1)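 Cancer cell lines treated across a range of compound concentrations; the concentration inhibiting growth by 50% was calculated. IC50 given as average ± standard deviation of three experiments.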

The test system of a further data set is MG-63. Description: Cytotoxicity against human MG63 cells expressing vacuolar ATPase. The class given is functional, cell-based. The method in brief: as §1
Another data set relates to PANC-1. Description: Cytotoxicity against human PANC1 cells expressing vacuolar ATPase. The class given is functional, cell-based. The method in brief:
as §1

In the next data set the test system is A549. Description: Cytotoxicity against human A549 cells expressing vacuolar ATPase. The data set is classed as functional, cell-based. The method, boiled down: as §1
In the next data set the test system is MCF7. Description: Cytotoxicity against human MCF7 cells expressing vacuolar ATPase. The class given is functional, cell-based. The method, boiled down: as §1
The next data set concerns SK-MEL-28. Briefly: Cytotoxicity against human SK-MEL-28 cells expressing vacuolar ATPase. The data set is classed as functional, cell-based. The method, boiled down: as §1
Another data set concerns HOS. Description: Cytotoxicity against human HOS cells expressing vacuolar ATPase. The class given is functional, cell-based. The method, boiled down:
as §1

The next data set deals with HCT-15. Description: Cytotoxicity against human HCT15 cells expressing vacuolar ATPase. The data set is classed as functional, cell-based. The method in brief:
as §1

For the next data set, the system named is SK-MES-1. Briefly: Cytotoxicity against human SKMES1 cells expressing vacuolar ATPase. The data set is classed as functional, cell-based. The method in brief: as §1
The test system of a further data set is SW480. Description: Cytotoxicity against human SW480 cells expressing vacuolar ATPase. The class given is functional, cell-based. The method in brief:
as §1

The next data set deals with HepG2. Description: Cytotoxicity against human HepG2 cells expressing vacuolar ATPase. The class given is functional, cell-based. The method, boiled down:
as §1

The subject of the next data set is NCI-H460. Description: Cytotoxicity against human NCI-H460 cells expressing vacuolar ATPase. The data set is classed as functional, cell-based. The method, boiled down: as §1
For the next data set, the system named is A2058. Briefly: Cytotoxicity against human A2058 cells expressing vacuolar ATPase. The class given is functional, cell-based. The method in brief:
as §1

Another data set relates to HCT-116. Briefly: Cytotoxicity against human HCT116 cells expressing vacuolar ATPase. The class given is functional, cell-based. The method, boiled down: as §1
A further data set deals with NCI-H1299. Description: Cytotoxicity against human NCI-H1299 cells expressing vacuolar ATPase. The class given is functional, cell-based. The method, boiled down:
as §1

The next data set deals with ASPC1. Briefly: Cytotoxicity against human AsPC1 cells expressing vacuolar ATPase. The class given is functional, cell-based. The method, boiled down: as §1
In the next data set the test system is HT-29. Briefly: Cytotoxicity against human HT-29 cells expressing vacuolar ATPase. The data set is classed as functional, cell-based. The method in brief:
as §1

The test system of the next data set is MDA-MB-231. Description: Cytotoxicity against human MDA-MB-231 cells expressing vacuolar ATPase. The data set is classed as functional, cell-based. The method, boiled down:
as §1

Data set [3] in a line: Cytotoxicity against human MCF7/DX cells expressing vacuolar ATPase. The data set is classed as functional, cell-based. The method in brief:
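Doxorubicin-resistant MCF-7 subline, resistant to chemotherapeutics that are P-glycoprotein substrates. Cells treated across a range of compound concentrations; the concentration inhibiting growth by 50% was calculated. IC50 given as average ± standard deviation of three experiments.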

In the next data set the test system is SK-MEL-5. Briefly: Cytotoxicity against human SK-MEL-5 cells expressing vacuolar ATPase. The data set is classed as functional, cell-based. The method in brief: as §1

pIC50: −log10 of the molar value.

In general, inhibition refers to the percentage by which the read-out fell short of the control. In the case of `CC/C=C\C=C/C(=O)N/C=C/C[C@H]1C[C@@H](O)[C@@H](C)C/C=C/Cc2cccc(O)c2C(=O)O1` [SALICYLIHALAMIDE A], the inhibition at 0.1 µM in data set [1] came out at 60%; in [2] it was 75%.

Broadly, the pIC50 is −log10 of the IC50, conventionally taken in molar units. A higher pIC50 goes with a small IC50. On to `C[C@H]1C/C=C/Cc2cccc(O)c2C(=O)O[C@@H](C/C=C/NC(=O)C#Cc2ccccc2)C[C@H]1O` [SALIPHENYLHALAMIDE], for which the pIC50 with SK-HEP1 was 7.39; with MG-63 it was 6.35; in the data set on PANC-1, 6.91; in the data set with A549 it was 6.84; in the data set on MCF7 it was 6.81; with SK-MEL-28 it was 7.01. For the same compound, the pIC50 in the data set on HOS is 7.31; in the data set on HCT-15 it was 7.00; with SK-MES-1, 7.12; in the data set on SW480, 6.37; with HepG2 it was 7.10; in the data set with NCI-H460, 7.28. In addition, the pIC50 was 6.81 in the data set on A2058; 7.16 in the data set on HCT-116; 7.11 in the data set on NCI-H1299; 7.12 in the data set on ASPC1; 7.05 in the data set on HT-29; 6.75 in the data set with MDA-MB-231. Moreover, the results for the pIC50 (in data set [3]; with SK-MEL-5) were 6.80 and 6.98, respectively. Further, testing at 0.1 µM in [2] gave an inhibition of 95%.

Source of the values: ChEMBL document CHEMBL1154497, “Evaluating the potential of vacuolar ATPase inhibitors as anticancer agents and multigram synthesis of the potent salicylihalamide analog saliphenylhalamide” (Bioorg Med Chem Lett, 2008).
